Series [1] concerns the target T1, 5-hydroxytryptamine receptor 2A (Homo sapiens, UniProt P28223). The settings on record: CHO-K1, 10 uM.
In series [2] the target is T2, 5-hydroxytryptamine receptor 1A (Homo sapiens) (UniProt P08908).
T2 sequence (whole entry): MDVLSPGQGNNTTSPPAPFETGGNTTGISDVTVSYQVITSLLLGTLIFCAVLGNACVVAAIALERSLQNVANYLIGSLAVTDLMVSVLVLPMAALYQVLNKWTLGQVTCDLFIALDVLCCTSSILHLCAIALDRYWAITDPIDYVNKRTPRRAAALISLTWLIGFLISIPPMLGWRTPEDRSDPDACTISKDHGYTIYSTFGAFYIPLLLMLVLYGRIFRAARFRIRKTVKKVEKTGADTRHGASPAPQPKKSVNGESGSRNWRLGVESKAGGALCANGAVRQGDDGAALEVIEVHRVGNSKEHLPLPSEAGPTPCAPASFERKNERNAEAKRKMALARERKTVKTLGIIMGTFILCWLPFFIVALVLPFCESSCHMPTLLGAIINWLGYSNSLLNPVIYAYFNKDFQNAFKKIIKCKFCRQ
The settings on record: CHO-K1, 10 uM.

Series [3] has as its system Rattus norvegicus. The experiment in a line: Toxicity in Sprague-Dawley rat assessed as cataleptogenic effect by measuring time spent in cataleptic position at 1 to 10 mg/kg, po measured after 0.5 to 2 hrs. Type of series: organism-based. The settings on record: in vivo. A digest of the protocol:
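Male SD rats (180–250 g, n = 7) dosed orally at 1.0, 3.0 or 10.0 mg/kg. Forepaws placed on a bar 0.9 cm in diameter, 11 cm high, at 30, 60 and 120 min after dosing. Time held is expressed as a percentage of the 60 s maximum (mean ± SEM).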

The test system of series [4] is Rattus norvegicus. The experiment in a line: Antipsychotic activity in Sprague-Dawley rat assessed as inhibition of conditioned avoidance behavior at 1.0 to 2.0 mg/kg, ip administered as single dose measured after 1 hr. Type of series: functional, organism-based. Put shortly: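 Male SD rats (150–180 g, 6 per group) trained in automated shuttle-boxes; only rats exceeding 80% avoidance were used. Single i.p. dose of 1.0 or 2.0 mg/kg given 1 h before a 20-trial session. Read-out is percentage of avoidance (mean ± SEM, n = 6), compared with the vehicle group.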

Series [5] concerns Rattus norvegicus. In words: Cognitive enhancement effect in Sprague-Dawley rat assessed as reversal of PCP-impaired performance by measuring increase in time spent exploring novel object in comparison to familiar object at 0.1 mg/kg, po administered 60 mins prior to test by novel object recognition assay.
The test system of series [6] is Rattus norvegicus. The experiment in a line: Reversal of PCP-induced hyperlocomotion activity in ip dosed Sprague-Dawley rat pretreated for 10 mins followed by PCP challenge measured after […]. It is filed as functional, organism-based.
For series [7], the target named is T3, Muscarinic acetylcholine receptor M1 (Homo sapiens, UniProt P11229).
T3 sequence (P11229 whole entry): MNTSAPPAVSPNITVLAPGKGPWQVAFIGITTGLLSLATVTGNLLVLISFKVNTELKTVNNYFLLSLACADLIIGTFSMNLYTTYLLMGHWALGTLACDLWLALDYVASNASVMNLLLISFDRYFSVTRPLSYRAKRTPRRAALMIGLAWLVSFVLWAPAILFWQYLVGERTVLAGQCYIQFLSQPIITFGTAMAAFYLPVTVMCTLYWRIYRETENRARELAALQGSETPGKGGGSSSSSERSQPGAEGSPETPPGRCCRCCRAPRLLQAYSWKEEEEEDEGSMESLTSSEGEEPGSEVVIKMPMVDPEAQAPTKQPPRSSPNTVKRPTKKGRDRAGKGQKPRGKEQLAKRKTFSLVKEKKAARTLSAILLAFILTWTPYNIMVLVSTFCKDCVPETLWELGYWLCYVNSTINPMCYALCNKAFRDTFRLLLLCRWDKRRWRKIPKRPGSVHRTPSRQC
In words: Displacement of [3H]pirenzepine from recombinant human M1 receptor expressed in CHO cell membranes at 1 uM after 60 mins by scintillation counting method relative to control. The settings on record: CHO cell membranes expressing recombinant human M1 receptor, probe [3H]pirenzepine. Put shortly: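 Nonspecific binding defined with […]. Filtered on PEI-soaked GF/B and scintillation counted. Expressed as percent inhibition of control specific binding at a single test concentration.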

The test system of the next series is CHO. The experiment in a line: Selectivity ratio of Ki for displacement of [3H]spiperone from recombinant human D2L receptor expressed in CHO cell membranes to Ki for displacement of [3H]methyl-spiperone from recombinant human D3 receptor expressed in CHO cell membranes. Put shortly:
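D2L binding: CHO membranes (16 µg protein) with 0.3 nM [3H]methyl-spiperone in 50 mM Tris-HCl pH 7.4, 120 mM NaCl, 10 mM MgCl2, 1 mM EDTA, with butaclamol for nonspecific binding. D3 binding: membranes (8 µg) with 0.3 nM [3H]methyl-spiperone in the same Tris buffer with 5 mM KCl, 5 mM MgCl2, 5 mM EDTA, with (+)butaclamol for nonspecific binding. Both run 60 min at 22 °C, then GF/B filtration. Ki by Cheng–Prusoff; ratio is D2 Ki/D3 Ki.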

Series [8] is described as follows: Stability of compound. It is filed as physicochemical.
The next series concerns the target D(2) dopamine receptor (Homo sapiens, UniProt P14416). In words: Displacement of [3H]spiperone from recombinant human D2L receptor expressed in CHO cell membranes after 60 mins by scintillation counting method.
The target of series [9] is T1, 5-hydroxytryptamine receptor 2A. The experiment in a line: Displacement of [3H]ketanserin from recombinant human 5-HT2A receptor expressed in HEK293 cell membranes after 60 mins by scintillation counting method. A general note: Displacement assays read how much labelled ligand stays bound in the presence of the test substance.
The target in another series is D(3) dopamine receptor (Homo sapiens, UniProt P35462). In words: Displacement of [3H]methyl-spiperone from recombinant human D3 receptor expressed in CHO cell membranes after 60 mins by scintillation counting method.
The target of series [10] is T4, 5-hydroxytryptamine receptor 1A (Homo sapiens, UniProt P08908).
T4 sequence (P08908 whole entry): T2 sequence (whole entry)
In words: Displacement of [3H]8-OH-DPAT from recombinant human 5-HT1A receptor expressed in HEK293 cell membranes after 60 mins by scintillation counting method.

pKi: −log10 of the molar value. Activity calls are given as the source filed them. The calls are words filed in the database; no cut-off is given here.

Usually inhibition stands for the change of the read-out against control, counted positive when it falls. As usually defined, the pKi is the negative decadic logarithm of the Ki, by convention in mol/L.

T1 sequence (P28223 whole entry): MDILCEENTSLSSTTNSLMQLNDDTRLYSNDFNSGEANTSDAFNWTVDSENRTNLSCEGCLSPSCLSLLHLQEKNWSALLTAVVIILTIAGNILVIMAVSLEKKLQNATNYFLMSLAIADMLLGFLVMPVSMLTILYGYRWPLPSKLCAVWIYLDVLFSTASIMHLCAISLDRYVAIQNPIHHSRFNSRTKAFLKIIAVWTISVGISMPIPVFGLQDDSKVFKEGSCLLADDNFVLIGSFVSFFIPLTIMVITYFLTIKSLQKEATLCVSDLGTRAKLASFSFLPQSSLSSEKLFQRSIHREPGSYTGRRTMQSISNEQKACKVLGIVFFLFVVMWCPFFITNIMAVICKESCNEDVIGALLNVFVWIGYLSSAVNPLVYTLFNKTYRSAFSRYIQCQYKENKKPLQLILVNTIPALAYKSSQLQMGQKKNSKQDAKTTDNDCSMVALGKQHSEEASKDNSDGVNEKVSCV
Sequence of D(2) dopamine receptor (P14416 whole entry): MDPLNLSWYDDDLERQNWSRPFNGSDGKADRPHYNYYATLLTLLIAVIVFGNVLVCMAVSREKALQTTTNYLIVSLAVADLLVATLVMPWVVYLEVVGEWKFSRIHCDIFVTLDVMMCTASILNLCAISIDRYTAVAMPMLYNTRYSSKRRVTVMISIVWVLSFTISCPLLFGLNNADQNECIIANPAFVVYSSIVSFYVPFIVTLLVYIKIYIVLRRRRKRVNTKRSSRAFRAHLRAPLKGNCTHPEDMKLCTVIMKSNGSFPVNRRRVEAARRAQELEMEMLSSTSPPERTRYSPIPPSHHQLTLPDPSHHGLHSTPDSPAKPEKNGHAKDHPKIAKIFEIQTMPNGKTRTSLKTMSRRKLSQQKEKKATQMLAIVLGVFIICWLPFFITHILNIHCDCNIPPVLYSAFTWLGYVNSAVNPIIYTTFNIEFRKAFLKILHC
Sequence of D(3) dopamine receptor (P35462 whole entry): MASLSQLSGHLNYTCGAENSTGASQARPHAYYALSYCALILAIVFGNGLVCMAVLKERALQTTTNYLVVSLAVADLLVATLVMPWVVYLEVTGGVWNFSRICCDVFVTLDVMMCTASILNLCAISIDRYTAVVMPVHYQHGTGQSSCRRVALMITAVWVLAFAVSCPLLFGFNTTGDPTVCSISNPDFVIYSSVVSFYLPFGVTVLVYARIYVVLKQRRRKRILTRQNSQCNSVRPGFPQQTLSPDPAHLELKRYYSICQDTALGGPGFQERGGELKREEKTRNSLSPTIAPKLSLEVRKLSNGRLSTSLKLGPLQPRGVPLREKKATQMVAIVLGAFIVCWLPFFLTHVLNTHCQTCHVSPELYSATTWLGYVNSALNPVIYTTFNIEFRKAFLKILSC

Take `CSc1ccc2c(c1)C(N1CCN(C)CC1)Cc1ccccc1S2` (stereo not given): the inhibition in series [1] worked out at 100%; in series [2], 108%.
As for `Cc1nc2n(c(=O)c1CCN1CCC(c3noc4cc(F)ccc34)CC1)CCCC2` [RISPERIDONE], in the series with Rattus norvegicus [3], the Activity entry is listed as “Non-Toxic”.
In the case of `CN(C)C(=O)N[C@H]1CC[C@H](CCN2CCN(c3cccc(Cl)c3Cl)CC2)CC1` [CARIPRAZINE], the inhibition result in the series with Rattus norvegicus [4] is “Active”. Further, the outcome in the series on Rattus norvegicus [5] was Active. Besides, the Activity entry in the series with Rattus norvegicus [6] is “Dose-dependent effect”; with Rattus norvegicus [3], “Non-Toxic”. Further, in [7], the inhibition at 1 h, 1 µM was < 20%.
For the compound `CCOC(=O)N[C@H]1CC[C@H](CCN2CCN(c3nsc4ccccc34)CC2)CC1`, the Ratio Ki with CHO amounted to 12.2. Also, the Stability entry in [8] was “Unstable”. Moreover, the pKi is 9.15 at D(2) dopamine receptor, 9.28 in series [9], 10.24 on D(3) dopamine receptor and 9.70 in series [10].
As for `O=C(Nc1ccccc1)N[C@H]1CC[C@H](CCN2CCN(c3nsc4ccccc34)CC2)CC1`, the inhibition entry in the series with Rattus norvegicus [4] is “Active”. In addition, the Ratio Ki in the series on CHO came to 14.7. In addition, the pKi is 9.20 at D(2) dopamine receptor, 9.68 in [9], 10.37 at D(3) dopamine receptor and 8.85 in [10].
